Reference: ChEMBL document CHEMBL3526049 (Drug Metab Dispos, 2012)

Tests used:
[1] = Tmax in wild-type Wistar rat at 20 mg/kg, po by LC-MS/MS analysis; type: ADME, organism-based; parameters: dose 20 mg/kg, route oral; details: in vivo
How it was run: (§1)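 Male Wistar wild-type rats and Mrp2-deficient TR⁻ rats with femoral artery and vein cannulas. Sulfasalazine given as an iv bolus (5 mg/kg, water at pH 9–10) and by oral gavage, each followed by arterial plasma sampling over 24 h. Sulfasalazine and sulfapyridine measured by LC-MS/MS; noncompartmental parameters; mean ± S.D., n = 3.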

[2] = Tmax in wild-type Sprague-Dawley rat treated with sulfasalazine at 20 mg/kg, po by LC-MS/MS analysis; type: ADME, organism-based; parameters: dose 20 mg/kg, route oral; details: in vivo
How it was run: (§2)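 Male Sprague-Dawley knockout rats or wild-type rats matched for age and weight, with femoral artery and vein cannulas. Crossover design: sulfasalazine 5 mg/kg iv bolus (water, pH 9–10) on day 0, then 20 mg/kg oral gavage (0.5% carboxymethyl cellulose in PBS, pH 7.4) on day 3. Arterial plasma collected 0–24 h. Sulfasalazine and sulfapyridine measured by LC-MS/MS; noncompartmental parameters; mean ± S.D., n = 4 to 8.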

[3] = Cmax in wild-type Wistar rat at 20 mg/kg, po by LC-MS/MS analysis; type: ADME, organism-based; parameters: dose 20 mg/kg, route oral; details: in vivo
How it was run: (§3)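 Male Wistar wild-type or Mrp2-deficient TR⁻ rats with femoral artery and vein cannulas. Sulfasalazine was given as a 5 mg/kg i.v. bolus and as a 20 mg/kg oral dose. Arterial plasma was sampled to 24 h and analysed for parent and sulfapyridine by LC-MS/MS. Noncompartmental parameters; n = 3, mean ± S.D.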

[4] = Tmax in MDR1A knockout Sprague-Dawley rat treated with sulfasalazine at 20 mg/kg, po by LC-MS/MS analysis; type: ADME, organism-based; parameters: dose 20 mg/kg, route oral; details: in vivo; how it was run: as §2
[5] = test system: Rattus norvegicus; experiment: Cmax in MRP2 knockout Sprague-Dawley rat treated with sulfasalazine at 20 mg/kg, po by LC-MS/MS analysis; type: ADME, organism-based; parameters: dose 20 mg/kg, route oral; details: in vivo
How it was run: (§4)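 Male Sprague-Dawley knockout or age/weight-matched wild-type rats with femoral artery and vein cannulas. Crossover design: day 0 i.v. bolus 5 mg/kg sulfasalazine in water at pH 9–10, then day 3 gavage 20 mg/kg in 0.5% carboxymethyl cellulose/PBS pH 7.4. Arterial plasma was sampled to 24 h. Sulfasalazine and sulfapyridine were measured by LC-MS/MS (1–5000 ng/ml). Parameters are noncompartmental; n = 4–8, mean ± S.D.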

[6] = Half life in MRP2-deficient Wistar rat at 20 mg/kg, po by LC-MS/MS analysis; type: ADME, organism-based; parameters: dose 20 mg/kg, route oral; details: in vivo; how it was run: as §1
[7] = test system: Rattus norvegicus; experiment: Drug metabolism in wild-type Wistar rat assessed as metabolite to parent ratio treated with sulfasalazine at 20 mg/kg, po; type: ADME, organism-based; parameters: dose 20 mg/kg, route oral; details: in vivo; how it was run: as §3
[8] = test system: Rattus norvegicus; experiment: AUC (infinity) in BCRP knockout Sprague-Dawley rat treated with sulfasalazine at 20 mg/kg, po by LC-MS/MS analysis; type: ADME, organism-based, Plasma; parameters: dose 20 mg/kg, route oral, time infinity; details: in vivo; how it was run: as §4
[9] = test system: Rattus norvegicus; experiment: Drug metabolism in wild-type Sprague-Dawley rat assessed as metabolite to parent ratio treated with sulfasalazine at 20 mg/kg, po; type: ADME, organism-based; parameters: dose 20 mg/kg, route oral; details: in vivo; how it was run: as §4
[10] = Cmax in MRP2-deficient Wistar rat at 20 mg/kg, po by LC-MS/MS analysis; type: ADME, organism-based; parameters: dose 20 mg/kg, route oral; details: in vivo; how it was run: as §3
[11] = test system: Rattus norvegicus; experiment: Cmax in wild-type Sprague-Dawley rat treated with sulfasalazine at 20 mg/kg, po by LC-MS/MS analysis; type: ADME, organism-based; parameters: dose 20 mg/kg, route oral; details: in vivo; how it was run: as §4
[12] = Half life in MDR1A knockout Sprague-Dawley rat treated with sulfasalazine at 20 mg/kg, po by LC-MS/MS analysis; type: ADME, organism-based; parameters: dose 20 mg/kg, route oral; details: in vivo; how it was run: as §2
[13] = Half life in MRP2 knockout Sprague-Dawley rat treated with sulfasalazine at 20 mg/kg, po by LC-MS/MS analysis; type: ADME, organism-based; parameters: dose 20 mg/kg, route oral; details: in vivo; how it was run: as §2
[14] = test system: Rattus norvegicus; experiment: Drug metabolism in MDR1A knockout Sprague-Dawley rat assessed as metabolite to parent ratio treated with sulfasalazine at 20 mg/kg, po; type: ADME, organism-based; parameters: dose 20 mg/kg, route oral; details: in vivo; how it was run: as §4
[15] = Half life in wild-type Wistar rat at 20 mg/kg, po by LC-MS/MS analysis; type: ADME, organism-based; parameters: dose 20 mg/kg, route oral; details: in vivo; how it was run: as §1
[16] = test system: Rattus norvegicus; experiment: AUC (infinity) in wild-type Sprague-Dawley rat treated with sulfasalazine at 20 mg/kg, po by LC-MS/MS analysis; type: ADME, organism-based, Plasma; parameters: time infinity, dose 20 mg/kg, route oral; details: in vivo; how it was run: as §4
[17] = Tmax in MRP2-deficient Wistar rat at 20 mg/kg, po by LC-MS/MS analysis; type: ADME, organism-based; parameters: dose 20 mg/kg, route oral; details: in vivo; how it was run: as §1
[18] = test system: Rattus norvegicus; experiment: Drug metabolism in BCRP knockout Sprague-Dawley rat assessed as metabolite to parent ratio treated with sulfasalazine at 20 mg/kg, po; type: ADME, organism-based; parameters: dose 20 mg/kg, route oral; details: in vivo; how it was run: as §4
[19] = test system: Rattus norvegicus; experiment: AUC (infinity) in MRP2 knockout Sprague-Dawley rat treated with sulfasalazine at 20 mg/kg, po by LC-MS/MS analysis; type: ADME, organism-based, Plasma; parameters: dose 20 mg/kg, route oral, time infinity; details: in vivo; how it was run: as §4
[20] = test system: Rattus norvegicus; experiment: Drug metabolism in MRP2-deficient Wistar rat assessed as metabolite to parent ratio treated with sulfasalazine at 20 mg/kg, po; type: ADME, organism-based; parameters: dose 20 mg/kg, route oral; details: in vivo; how it was run: as §3
[21] = Tmax in BCRP knockout Sprague-Dawley rat treated with sulfasalazine at 20 mg/kg, po by LC-MS/MS analysis; type: ADME, organism-based; parameters: dose 20 mg/kg, route oral; details: in vivo; how it was run: as §2
[22] = Tmax in MRP2 knockout Sprague-Dawley rat treated with sulfasalazine at 20 mg/kg, po by LC-MS/MS analysis; type: ADME, organism-based; parameters: dose 20 mg/kg, route oral; details: in vivo; how it was run: as §2
[23] = Half life in wild-type Sprague-Dawley rat treated with sulfasalazine at 20 mg/kg, po by LC-MS/MS analysis; type: ADME, organism-based; parameters: dose 20 mg/kg, route oral; details: in vivo; how it was run: as §2
[24] = AUC (infinity) in wild-type Wistar rat at 20 mg/kg, po by LC-MS/MS analysis; type: ADME, organism-based; parameters: dose 20 mg/kg, route oral, time infinity; details: plasma; how it was run: as §3
[25] = test system: Rattus norvegicus; experiment: Cmax in MDR1A knockout Sprague-Dawley rat treated with sulfasalazine at 20 mg/kg, po by LC-MS/MS analysis; type: ADME, organism-based; parameters: dose 20 mg/kg, route oral; details: in vivo; how it was run: as §4
[26] = AUC (infinity) in MRP2-deficient Wistar rat at 20 mg/kg, po by LC-MS/MS analysis; type: ADME, organism-based; parameters: time infinity, dose 20 mg/kg, route oral; details: plasma; how it was run: as §3
[27] = test system: Rattus norvegicus; experiment: AUC (infinity) in MDR1A knockout Sprague-Dawley rat treated with sulfasalazine at 20 mg/kg, po by LC-MS/MS analysis; type: ADME, organism-based, Plasma; parameters: time infinity, dose 20 mg/kg, route oral; details: in vivo; how it was run: as §4
[28] = test system: Rattus norvegicus; experiment: Drug metabolism in MRP2 knockout Sprague-Dawley rat assessed as metabolite to parent ratio treated with sulfasalazine at 20 mg/kg, po; type: ADME, organism-based; parameters: dose 20 mg/kg, route oral; details: in vivo; how it was run: as §4
[29] = Half life in BCRP knockout Sprague-Dawley rat treated with sulfasalazine at 20 mg/kg, po by LC-MS/MS analysis; type: ADME, organism-based; parameters: dose 20 mg/kg, route oral; details: in vivo; how it was run: as §2
[30] = test system: Rattus norvegicus; experiment: Cmax in BCRP knockout Sprague-Dawley rat treated with sulfasalazine at 20 mg/kg, po by LC-MS/MS analysis; type: ADME, organism-based; parameters: dose 20 mg/kg, route oral; details: in vivo; how it was run: as §4

Nc1ccc(S(=O)(=O)Nc2ccccn2)cc1 [SULFAPYRIDINE]
Tmax [1]: 4 h | Tmax [2]: 5 h | Cmax [3]: 4320 ng/mL | Tmax [4]: 7 h | Cmax [5]: 2499 ng.Eq/ml | half-life [6]: 1.7 h | Ratio [7]: 16 | AUC [8]: 14576 ng.Eq.hr/ml | Ratio [9]: 50 | Cmax [10]: 3240 ng/mL | Cmax [11]: 4764 ng.Eq/ml | half-life [12]: 1.3 h | half-life [13]: 1.6 h | Ratio [14]: 24 | half-life [15]: 2.3 h | AUC [16]: 21992 ng.Eq.hr/ml | Tmax [17]: 4 h | Ratio [18]: 4.6 | AUC [19]: 12675 ng.Eq.hr/ml | Ratio [20]: 34 | Tmax [21]: 4 h | Tmax [22]: 4.4 h | half-life [23]: 2.3 h | AUC(0-inf) [24]: 29400 ng·h/mL | Cmax [25]: 2525 ng.Eq/ml | AUC(0-inf) [26]: 15400 ng·h/mL | AUC [27]: 14985 ng.Eq.hr/ml | Ratio [28]: 22 | half-life [29]: 1.7 h | Cmax [30]: 2843 ng.Eq/ml
